Experimental data: ChEMBL document CHEMBL1142242, “Indanylacetic acid derivatives carrying 4-thiazolyl-phenoxy tail groups, a new class of potent PPAR alpha/gamma/delta pan agonists: synthesis, structure-activity relationship, and in vivo efficacy” (J Med Chem, 2007)
Calls of active or inactive are those of the source. The calls are words filed in the database; no cut-off is given here.

Legend:
Cytochrome P450 1A2 = Cytochrome P450 1A2 (Homo sapiens, UniProt P05177); experiment: Inhibition of CYP1A2; assay type: ADME
Method in brief: (§1)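 Enzyme assays per CYP isoform (1A2, 2C8, 2D6, 3A4), with turnover of an appropriate fluorescent substrate as read-out; IC₅₀ reported.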

[1] = molecular target: Peroxisome proliferator-activated receptor delta (Mus musculus, UniProt P35396); experiment: Agonist activity at mouse PPAR delta
[2] = Aqueous solubility at pH 6.8; assay type: physicochemical
[3] = Cmax in mouse at 10 mg/kg, po; assay type: ADME, organism-based; set-up: dose 10 mg/kg, route oral; settings: in vivo
Method in brief: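 Mice dosed orally in 0.5% methylcellulose vehicle; plasma Cmax reported.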

[4] = molecular target: T1, Peroxisome proliferator-activated receptor delta (Homo sapiens, UniProt Q03181); experiment: Agonist activity at human PPAR delta expressed in CV1 cells by GAL4 transactivation assay
T1 sequence (Q03181 whole entry): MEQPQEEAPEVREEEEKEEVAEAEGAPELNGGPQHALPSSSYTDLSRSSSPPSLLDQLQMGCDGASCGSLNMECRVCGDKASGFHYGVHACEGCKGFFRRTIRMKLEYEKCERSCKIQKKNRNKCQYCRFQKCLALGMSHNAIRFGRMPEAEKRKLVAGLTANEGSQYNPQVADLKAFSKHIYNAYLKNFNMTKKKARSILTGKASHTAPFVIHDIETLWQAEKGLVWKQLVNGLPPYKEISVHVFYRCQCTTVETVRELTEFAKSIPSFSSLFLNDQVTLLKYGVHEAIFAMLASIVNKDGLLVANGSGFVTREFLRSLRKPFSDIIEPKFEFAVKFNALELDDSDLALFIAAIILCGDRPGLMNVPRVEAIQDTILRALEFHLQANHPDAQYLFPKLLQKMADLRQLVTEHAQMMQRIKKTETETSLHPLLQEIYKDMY

Cytochrome P450 2C8 = Cytochrome P450 2C8 (Homo sapiens, UniProt P10632); experiment: Inhibition of CYP2C8; assay type: ADME; method in brief: as §1
Cytochrome P450 2C9 = Cytochrome P450 2C9 (Homo sapiens, UniProt P11712); experiment: Inhibition of CYP2C9; assay type: ADME
Cytochrome P450 2D6 = Cytochrome P450 2D6 (Homo sapiens, UniProt P10635); experiment: Inhibition of CYP2D6; assay type: ADME; method in brief: as §1
Cytochrome P450 3A4 = Cytochrome P450 3A4 (Homo sapiens, UniProt P08684); experiment: Inhibition of CYP3A4; assay type: ADME; method in brief: as §1
Androgen receptor = Androgen receptor (Homo sapiens, UniProt P10275); experiment: Displacement of [3H]dihydrotestosterone from human recombinant androgen receptor expressed in SF9 baculovirus cells
Estrogen receptor = Estrogen receptor (Mus musculus, UniProt O08537+P19785); experiment: Displacement of [3H]O-estradiol from ER in Swiss mouse uteri; assay type: protein assay
Glucocorticoid receptor = Glucocorticoid receptor (Homo sapiens, UniProt P04150); experiment: Displacement of [H]dexamethaxone from glucocorticoid receptor in HUH cells; assay type: cell-based
Progesterone receptor = Progesterone receptor (Homo sapiens, UniProt P06401); experiment: Displacement of [3H]progesterone from progesterone receptor in T47D cells; assay type: cell-based
Method in brief: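 Cytosol from T47D cells incubated overnight at 4 °C with ³H-progesterone at 10 nM final, with or without compound. DMSO defined total binding and 1 µM unlabelled progesterone defined nonspecific binding. Bound and free ligand were separated on a spin plate, and the flow-through was counted by scintillation.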

[5] = molecular target: T2, Peroxisome proliferator-activated receptor alpha (Homo sapiens) (UniProt Q07869); experiment: (§2) Agonist activity at human PPAR alpha expressed in CV1 cells by GAL4 transactivation assay; assay type: functional, cell-based; settings: CV-1
T2 sequence (whole entry): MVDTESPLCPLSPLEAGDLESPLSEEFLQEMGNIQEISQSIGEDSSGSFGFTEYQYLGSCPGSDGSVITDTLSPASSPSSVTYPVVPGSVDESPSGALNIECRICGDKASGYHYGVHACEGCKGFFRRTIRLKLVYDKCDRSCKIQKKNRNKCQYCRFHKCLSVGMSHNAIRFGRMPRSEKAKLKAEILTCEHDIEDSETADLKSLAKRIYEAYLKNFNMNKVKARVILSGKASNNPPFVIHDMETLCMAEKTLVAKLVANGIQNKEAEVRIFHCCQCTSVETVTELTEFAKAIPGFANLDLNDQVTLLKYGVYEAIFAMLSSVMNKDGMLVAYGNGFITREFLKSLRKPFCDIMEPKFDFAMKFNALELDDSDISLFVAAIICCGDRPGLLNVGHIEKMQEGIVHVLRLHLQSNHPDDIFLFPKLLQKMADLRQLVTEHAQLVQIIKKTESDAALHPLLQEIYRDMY
Method in brief: (§3)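 CV-1 cells plated, grown overnight at 37 °C in 5% CO₂, then transfected with GAL4-fused human PPARα ligand binding domain, pFR-LUC and pRL-SV40 reporter DNAs by lipofection. After a further overnight incubation, cells were exposed to compound or vehicle overnight. Activity was read as dual-luciferase reporter signal.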

[6] = molecular target: T3, Peroxisome proliferator-activated receptor alpha (Homo sapiens, UniProt Q07869); experiment: as §2; assay type: functional, cell-based, CV-1; method in brief: as §3
T3 sequence (Q07869 whole entry): T2 sequence (whole entry)

[7] = molecular target: T3, Peroxisome proliferator-activated receptor alpha; experiment: Agonist activity at human PPAR alpha by FRET assay; assay type: functional
Method in brief: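 Human PPARα ligand binding domain (GST-tagged) association with biotin-labeled co-activator CBP; Eu-labeled anti-GST antibody and streptavidin-APC; incubated 2 h at rt in buffer with or without compound; fluorescence read at 615 or 655 nm emission, 340 nm excitation.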

[8] = molecular target: T1, Peroxisome proliferator-activated receptor delta; experiment: Agonist activity at human PPAR delta by FRET assay; assay type: functional
[9] = molecular target: T4, Peroxisome proliferator-activated receptor gamma (Mus musculus, UniProt P37238); experiment: Agonist activity at PPAR gamma in mouse 3T3L1 cells assessed as increase in insulin receptor by IRBA; assay type: functional, cell-based, 3T3-L1
T4 sequence (P37238 whole entry): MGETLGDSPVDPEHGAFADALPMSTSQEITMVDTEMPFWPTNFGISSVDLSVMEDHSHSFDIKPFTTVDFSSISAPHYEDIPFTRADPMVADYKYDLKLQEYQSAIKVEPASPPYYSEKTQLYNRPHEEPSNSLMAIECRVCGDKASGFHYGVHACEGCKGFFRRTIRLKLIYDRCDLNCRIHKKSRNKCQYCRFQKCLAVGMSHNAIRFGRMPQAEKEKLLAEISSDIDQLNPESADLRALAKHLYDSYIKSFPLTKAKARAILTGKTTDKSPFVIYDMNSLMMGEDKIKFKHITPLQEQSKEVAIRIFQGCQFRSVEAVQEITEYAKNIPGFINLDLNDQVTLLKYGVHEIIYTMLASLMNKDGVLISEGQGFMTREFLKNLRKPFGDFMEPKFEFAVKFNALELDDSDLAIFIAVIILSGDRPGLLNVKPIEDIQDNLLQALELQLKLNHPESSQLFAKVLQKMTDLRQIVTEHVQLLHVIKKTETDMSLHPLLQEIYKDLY

[10] = molecular target: T5, Peroxisome proliferator-activated receptor alpha (Mus musculus) (UniProt P23204); experiment: (§4) Agonist activity at mouse PPAR alpha; assay type: functional
T5 sequence (whole entry): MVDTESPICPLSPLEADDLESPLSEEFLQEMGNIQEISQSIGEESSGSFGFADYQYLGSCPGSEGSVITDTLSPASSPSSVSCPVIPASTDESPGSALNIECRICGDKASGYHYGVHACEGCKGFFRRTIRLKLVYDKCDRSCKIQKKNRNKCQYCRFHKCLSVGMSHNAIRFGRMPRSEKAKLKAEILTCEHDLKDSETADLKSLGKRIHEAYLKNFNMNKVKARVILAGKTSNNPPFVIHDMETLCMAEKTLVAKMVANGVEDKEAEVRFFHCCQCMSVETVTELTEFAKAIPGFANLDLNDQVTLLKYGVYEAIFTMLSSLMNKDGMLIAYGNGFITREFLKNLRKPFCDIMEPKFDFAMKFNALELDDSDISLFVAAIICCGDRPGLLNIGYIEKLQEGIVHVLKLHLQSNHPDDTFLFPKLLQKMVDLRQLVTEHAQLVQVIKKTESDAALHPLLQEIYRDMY

[11] = molecular target: Peroxisome proliferator-activated receptor alpha (Mus musculus, UniProt P23204); experiment: as §4; assay type: functional
[12] = molecular target: PPAR gamma (Homo sapiens); experiment: Agonist activity at human PPAR gamma expressed in human preadipocytes assessed as increase in insulin receptor by IRBA
[13] = Aqueous solubility of the compound; assay type: physicochemical
Rattus norvegicus = experiment: Reduction of FFA level in ZDF rat at 10 mg/kg, po after 21 days; assay type: functional, organism-based; set-up: dose 10 mg/kg
Method in brief: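 Male ZDF rats, on chow 4-8 weeks to confirm hyperglycemia, grouped by equal baseline blood glucose; oral dosing once daily for 21 days in 0.5% methylcellulose in water; bled ~24 h after last dose; plasma FFA measured.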

Mus musculus [14] = experiment: Reduction of blood glucose level in orally dosed db/db mouse at 1 mg/kg after 8 days; assay type: functional, organism-based; set-up: dose 1 mg/kg
Method in brief: (§5)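 Female db/db mice, on chow 3-4 weeks to confirm hyperglycemia, grouped by equal baseline blood glucose; oral dosing once daily in 0.5% methylcellulose in water; blood glucose by analyzer ~24 h after last dose; percent change vs vehicle = ((Tf/Ti)/(Vf/Vi) − 1) × 100.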

Mus musculus [15] = experiment: Reduction of blood glucose level in orally dosed db/db mouse at 3 mg/kg after 8 days; assay type: functional, organism-based; set-up: dose 3 mg/kg; method in brief: as §5
Mus musculus [16] = experiment: Reduction of blood glucose level in orally dosed db/db mouse at 10 mg/kg after 8 days; assay type: functional, organism-based; set-up: dose 10 mg/kg; method in brief: as §5

Progesterone receptor, sequence (P06401 whole entry): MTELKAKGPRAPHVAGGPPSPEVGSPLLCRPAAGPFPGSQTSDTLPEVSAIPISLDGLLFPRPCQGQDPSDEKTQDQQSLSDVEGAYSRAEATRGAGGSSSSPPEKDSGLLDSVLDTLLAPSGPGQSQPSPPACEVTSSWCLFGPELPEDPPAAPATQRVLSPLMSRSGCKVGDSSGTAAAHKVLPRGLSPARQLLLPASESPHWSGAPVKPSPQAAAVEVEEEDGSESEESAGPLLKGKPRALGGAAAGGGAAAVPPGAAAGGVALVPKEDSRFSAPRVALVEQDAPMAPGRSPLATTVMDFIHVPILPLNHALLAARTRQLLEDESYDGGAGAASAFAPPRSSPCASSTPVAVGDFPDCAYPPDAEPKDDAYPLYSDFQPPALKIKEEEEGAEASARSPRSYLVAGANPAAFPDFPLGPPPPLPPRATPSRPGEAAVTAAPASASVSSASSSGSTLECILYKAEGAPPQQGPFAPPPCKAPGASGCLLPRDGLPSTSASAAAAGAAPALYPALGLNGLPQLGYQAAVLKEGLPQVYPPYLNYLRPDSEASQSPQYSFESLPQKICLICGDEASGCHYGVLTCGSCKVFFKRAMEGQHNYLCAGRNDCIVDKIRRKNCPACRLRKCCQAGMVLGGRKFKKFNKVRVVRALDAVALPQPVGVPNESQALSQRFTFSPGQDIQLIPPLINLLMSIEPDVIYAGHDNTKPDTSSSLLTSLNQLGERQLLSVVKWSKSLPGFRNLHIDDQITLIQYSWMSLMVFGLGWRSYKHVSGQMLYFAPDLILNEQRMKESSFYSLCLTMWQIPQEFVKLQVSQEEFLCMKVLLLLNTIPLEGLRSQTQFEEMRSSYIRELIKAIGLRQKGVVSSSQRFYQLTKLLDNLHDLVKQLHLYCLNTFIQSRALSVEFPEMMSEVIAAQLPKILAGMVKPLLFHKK
Cytochrome P450 3A4, sequence (P08684 whole entry): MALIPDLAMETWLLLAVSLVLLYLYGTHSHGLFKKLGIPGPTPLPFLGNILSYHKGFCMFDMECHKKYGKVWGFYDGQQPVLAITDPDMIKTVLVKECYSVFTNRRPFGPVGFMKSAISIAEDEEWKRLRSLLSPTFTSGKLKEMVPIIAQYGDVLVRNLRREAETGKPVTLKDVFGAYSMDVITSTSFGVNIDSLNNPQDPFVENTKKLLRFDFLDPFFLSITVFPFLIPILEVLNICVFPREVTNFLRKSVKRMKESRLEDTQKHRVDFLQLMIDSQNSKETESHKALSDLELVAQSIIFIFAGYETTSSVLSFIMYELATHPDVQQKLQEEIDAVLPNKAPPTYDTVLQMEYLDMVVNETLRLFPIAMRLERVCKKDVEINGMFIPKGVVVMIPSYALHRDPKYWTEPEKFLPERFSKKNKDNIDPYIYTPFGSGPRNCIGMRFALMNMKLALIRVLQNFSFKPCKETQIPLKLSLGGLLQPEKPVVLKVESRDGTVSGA
Cytochrome P450 2D6, sequence (P10635 whole entry): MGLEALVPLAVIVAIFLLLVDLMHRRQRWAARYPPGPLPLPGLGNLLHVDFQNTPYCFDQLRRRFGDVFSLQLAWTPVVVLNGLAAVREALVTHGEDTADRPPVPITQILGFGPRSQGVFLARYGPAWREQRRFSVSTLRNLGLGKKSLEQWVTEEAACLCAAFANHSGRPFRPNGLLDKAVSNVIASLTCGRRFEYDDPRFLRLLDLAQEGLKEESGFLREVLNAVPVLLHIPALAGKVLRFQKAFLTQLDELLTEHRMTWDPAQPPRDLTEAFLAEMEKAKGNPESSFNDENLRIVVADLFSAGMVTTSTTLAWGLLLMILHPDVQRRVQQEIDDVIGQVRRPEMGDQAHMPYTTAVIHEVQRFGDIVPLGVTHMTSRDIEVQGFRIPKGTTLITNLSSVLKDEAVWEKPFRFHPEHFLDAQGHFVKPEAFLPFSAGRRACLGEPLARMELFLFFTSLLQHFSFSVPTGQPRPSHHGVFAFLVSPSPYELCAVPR
Cytochrome P450 2C9, sequence (P11712 whole entry): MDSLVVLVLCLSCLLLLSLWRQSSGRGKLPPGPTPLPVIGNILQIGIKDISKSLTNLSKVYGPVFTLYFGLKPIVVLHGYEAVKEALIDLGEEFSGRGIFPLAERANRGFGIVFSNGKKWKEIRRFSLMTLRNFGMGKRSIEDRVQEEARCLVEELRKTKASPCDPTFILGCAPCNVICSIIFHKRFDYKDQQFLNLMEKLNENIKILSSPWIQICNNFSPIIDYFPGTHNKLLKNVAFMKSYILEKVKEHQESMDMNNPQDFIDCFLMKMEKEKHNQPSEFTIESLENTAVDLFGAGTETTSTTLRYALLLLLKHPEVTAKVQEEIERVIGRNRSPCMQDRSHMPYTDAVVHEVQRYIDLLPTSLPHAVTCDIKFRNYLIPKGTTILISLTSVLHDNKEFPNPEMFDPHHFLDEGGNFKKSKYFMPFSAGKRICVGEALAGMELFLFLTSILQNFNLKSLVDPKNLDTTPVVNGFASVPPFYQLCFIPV
Cytochrome P450 2C8, sequence (P10632 whole entry): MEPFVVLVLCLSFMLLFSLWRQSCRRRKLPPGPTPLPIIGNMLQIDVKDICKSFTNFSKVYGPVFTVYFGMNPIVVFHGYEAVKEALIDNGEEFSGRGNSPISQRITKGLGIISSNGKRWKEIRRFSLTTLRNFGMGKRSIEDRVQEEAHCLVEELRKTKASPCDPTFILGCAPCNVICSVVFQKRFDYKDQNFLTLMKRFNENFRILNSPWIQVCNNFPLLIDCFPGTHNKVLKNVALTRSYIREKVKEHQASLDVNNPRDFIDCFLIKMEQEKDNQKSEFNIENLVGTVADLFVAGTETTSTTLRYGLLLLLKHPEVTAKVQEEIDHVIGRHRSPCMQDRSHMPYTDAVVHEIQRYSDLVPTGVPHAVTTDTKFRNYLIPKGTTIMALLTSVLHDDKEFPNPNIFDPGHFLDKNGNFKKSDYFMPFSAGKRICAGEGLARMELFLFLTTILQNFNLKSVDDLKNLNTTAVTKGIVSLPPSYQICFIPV
Cytochrome P450 1A2, sequence (P05177 whole entry, canonical isoform): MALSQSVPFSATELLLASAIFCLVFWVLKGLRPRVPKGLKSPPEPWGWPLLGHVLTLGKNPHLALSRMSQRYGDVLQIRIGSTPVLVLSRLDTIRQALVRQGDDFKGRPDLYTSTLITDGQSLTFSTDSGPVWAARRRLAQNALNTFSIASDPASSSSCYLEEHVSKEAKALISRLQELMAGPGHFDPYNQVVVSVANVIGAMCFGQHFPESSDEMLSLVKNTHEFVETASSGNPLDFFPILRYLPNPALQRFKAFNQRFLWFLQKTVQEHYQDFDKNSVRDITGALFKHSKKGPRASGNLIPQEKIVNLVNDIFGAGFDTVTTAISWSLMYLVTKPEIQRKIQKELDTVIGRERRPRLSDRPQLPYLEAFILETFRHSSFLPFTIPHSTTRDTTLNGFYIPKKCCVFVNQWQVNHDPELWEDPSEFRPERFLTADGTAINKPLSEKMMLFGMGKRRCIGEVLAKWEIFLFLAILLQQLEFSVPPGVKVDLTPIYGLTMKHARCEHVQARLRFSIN
Peroxisome proliferator-activated receptor delta (Mus musculus, UniProt P35396), sequence (P35396 whole entry): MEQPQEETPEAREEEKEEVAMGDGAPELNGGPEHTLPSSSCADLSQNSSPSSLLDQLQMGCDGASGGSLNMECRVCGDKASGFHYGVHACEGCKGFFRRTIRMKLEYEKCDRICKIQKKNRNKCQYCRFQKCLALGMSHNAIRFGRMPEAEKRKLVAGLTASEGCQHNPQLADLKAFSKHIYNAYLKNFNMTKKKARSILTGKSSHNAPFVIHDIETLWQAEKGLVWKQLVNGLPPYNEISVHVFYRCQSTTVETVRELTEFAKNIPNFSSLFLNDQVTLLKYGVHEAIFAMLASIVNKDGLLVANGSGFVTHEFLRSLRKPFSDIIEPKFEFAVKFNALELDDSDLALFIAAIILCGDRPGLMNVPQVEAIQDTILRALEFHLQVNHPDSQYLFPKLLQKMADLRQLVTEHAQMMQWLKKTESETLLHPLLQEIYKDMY
Glucocorticoid receptor, sequence (P04150 whole entry): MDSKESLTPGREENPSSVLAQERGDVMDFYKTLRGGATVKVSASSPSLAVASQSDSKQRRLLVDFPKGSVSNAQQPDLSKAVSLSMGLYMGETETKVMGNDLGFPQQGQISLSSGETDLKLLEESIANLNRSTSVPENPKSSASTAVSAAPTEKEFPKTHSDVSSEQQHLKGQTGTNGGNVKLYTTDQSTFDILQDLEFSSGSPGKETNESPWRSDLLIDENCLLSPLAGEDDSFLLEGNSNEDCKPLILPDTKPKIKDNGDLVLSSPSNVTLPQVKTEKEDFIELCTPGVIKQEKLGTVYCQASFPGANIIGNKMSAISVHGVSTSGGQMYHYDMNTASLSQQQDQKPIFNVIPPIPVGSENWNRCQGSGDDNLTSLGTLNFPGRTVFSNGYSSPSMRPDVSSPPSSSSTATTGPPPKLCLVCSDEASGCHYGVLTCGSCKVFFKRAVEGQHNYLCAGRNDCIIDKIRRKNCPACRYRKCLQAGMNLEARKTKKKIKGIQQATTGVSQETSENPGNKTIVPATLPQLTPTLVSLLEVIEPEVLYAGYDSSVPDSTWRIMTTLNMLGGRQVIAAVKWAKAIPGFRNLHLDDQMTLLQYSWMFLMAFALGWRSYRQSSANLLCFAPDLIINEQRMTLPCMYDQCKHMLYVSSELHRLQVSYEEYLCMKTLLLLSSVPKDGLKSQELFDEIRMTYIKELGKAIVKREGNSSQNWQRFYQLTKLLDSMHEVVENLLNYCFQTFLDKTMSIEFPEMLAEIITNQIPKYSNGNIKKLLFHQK

CCCc1cc(-c2nc3c(s2)CCCC3)ccc1OCCCOc1ccc2c(c1)CC[C@H]2CC(=O)O
IC50 (Cytochrome P450 1A2): > 10000 nM | EC50 [1]: 8.6 nM | solubility [2]: < 5 µM | Cmax [3]: 5.1 µM | EC50 [4]: 2.6 nM | IC50 (Cytochrome P450 2C8): > 10000 nM | IC50 (Cytochrome P450 2C9): > 10000 nM | IC50 (Cytochrome P450 2D6): > 10000 nM | IC50 (Cytochrome P450 3A4): > 10000 nM | EC50 (Androgen receptor): > 10000 nM | EC50 (Estrogen receptor): > 10000 nM | EC50 (Glucocorticoid receptor): > 10000 nM | EC50 (Progesterone receptor): > 10000 nM | Activity [5]: 100% | EC50 [6]: 5 nM | EC50 [7]: 43 nM | EC50 [8]: 1.9 nM | EC50 [9]: 12 nM | Activity [10]: 79% | EC50 [11]: 7700 nM | EC50 [12]: 81 nM

CCCc1c(OCCCOc2ccc3c(c2)CC[C@H]3CC(=O)O)ccc2c(C(F)(F)F)noc12
solubility [13]: < 1 µM | EC50 [7]: 192 nM | EC50 [8]: 6 nM | EC50 [9]: 42 nM

CN(CCOc1ccc(CC2SC(=O)NC2=O)cc1)c1ccccn1 (centres undefined)
Activity (Rattus norvegicus): Active | Activity (Mus musculus [14]): Dose-dependent effect | Activity (Mus musculus [15]): Dose-dependent effect | Activity (Mus musculus [16]): Dose-dependent effect
